Data on 27 compounds can be found in PubChem BioAssay AID624016 (Broad Institute, 2012).

Activity calls are given as the source filed them.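 How the source made its calls: active means fitted curve reaching 35% inhibition at both 405 and 600 nm absorbance, in duplicate, within twice the top valid dose; inactive means the rest, including signal rising instead of falling.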

In the first assay the test system is P. aeruginosa + EDDHA, pyoverdine absorbance 405 nm, 24-30 h. The assay is described as follows: P. aeruginosa growth delay under iron chelation, dose response, absorbance 405 nm, dry powder, set 4 (AID 624016).
Conditions: not given
The procedure, abridged: (§1)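 Test system: P. aeruginosa ATCC 15692 cells. Quantity: bacterial inoculum at final OD600 of 0.0000005. Buffer or medium: succinate M9, pH 7.0, 2 µM EDDHA. Dosing: 3-fold compound dilution series prepared from 10 mM stock. Timing: 24-30 h exposure at 37 °C. Detection: absorbance 405 nm, pyoverdine.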
Regarding `N#CC(c1cccc(Cl)n1)c1ccc(Cl)cc1F` (configuration not stated), the AC35 is 22.3 µM.

`N#CC(c1ccc(Cl)cc1)c1cccc(C(F)(F)F)n1` (configuration not stated): the AC35 is 8.64 µM.

On to `N#CC(c1ccc(C(F)(F)F)cc1)c1cccc(C(F)(F)F)n1` (configuration not stated), for which the AC35 was > 50 µM (inactive).

Regarding `N#CC(c1cccc(C(F)(F)F)n1)c1ccc(Cl)cc1F` (configuration not stated), the AC35 is 15 µM.

Take `N#CC(c1ccc(Cl)cc1)c1ncccc1Cl` (configuration not stated): the AC35 is 10.7 µM.

As to `N#CC(c1ccc(F)cc1)c1cccc(C(F)(F)F)n1` (configuration not stated), the AC35 was 28.9 µM.

Test system in the next assay: not listed separately
Described as above. Particulars: P. aeruginosa + EDDHA, pyoverdine absorbance 405 nm, 24-30 h; at 16 µM (top of the series). The essentials: as §1
In the case of `Cc1ccc(C(C#N)c2ccccc2OC(F)(F)F)nc1C#N` (configuration not stated), the activity change, negative = inhibition was -24.9% (inactive).

The assay is the same for the next values; noted with them: P. aeruginosa + EDDHA, pyoverdine absorbance 405 nm, 24-30 h; at 50 µM (top of the series).
Take `N#CC(c1ccc(Cl)cc1Cl)c1ncccc1Cl` (configuration not stated): the activity change, negative = inhibition is 1.29% (inactive).

Turning to `CCCCC(C#N)c1ccc(Cl)cc1` (configuration not stated), the activity change, negative = inhibition is -0.817% (inactive).

With `N#CC(c1ccc(C(F)(F)F)c(Cl)n1)c1ccccc1OC(F)(F)F` (configuration not stated), the activity change, negative = inhibition is -6.71% (inactive).

Consider `N#Cc1ccc(C(C#N)c2ccc(Cl)cc2Cl)nc1` (configuration not stated), for which the activity change, negative = inhibition is -0.009% (inactive).

With `N#CC(c1ccc(F)cc1)c1ccc(C(F)(F)F)c(Cl)n1` (configuration not stated), the activity change, negative = inhibition was -4.12% (inactive).

Consider `N#CC(c1ccc(Cl)cc1)c1ccc(C(F)(F)F)cn1` (configuration not stated), for which the activity change, negative = inhibition was 3.24% (inactive).

For `N#CC(c1ccc(Cl)cc1)c1ccc(C(F)(F)F)c(Cl)n1` (configuration not stated), the activity change, negative = inhibition was 20.6% (inactive).

Turning to `CCCCC(C#N)c1ccc(Cl)cc1F` (configuration not stated), the activity change, negative = inhibition was 5.25% (inactive).

Take `CCCCC(C#N)c1ccc(C(F)(F)F)cc1` (configuration not stated): the activity change, negative = inhibition was -3.25% (inactive).

Turning to `N#CC(c1cccc(C(F)(F)F)n1)c1ccccc1OC(F)(F)F` (configuration not stated), the activity change, negative = inhibition is -7.92% (inactive).

On to `CC(C)CC(C#N)c1ccc(Cl)cc1` (configuration not stated), for which the activity change, negative = inhibition is -16.3% (inactive).

`N#CC(c1ccc(C(F)(F)F)c(Cl)n1)c1ccc(Cl)cc1Cl` (configuration not stated): the activity change, negative = inhibition was 15.9% (inactive).

As for `N#CC(c1ccc(C(F)(F)F)cc1)c1cccc(Cl)n1` (configuration not stated), the activity change, negative = inhibition is -4.32% (inactive).

With `CCCCC(C#N)c1ccc(F)cc1` (configuration not stated), the activity change, negative = inhibition was -0.303% (inactive).

Turning to `N#CC(c1ccc(C(F)(F)F)cc1)c1ccc(C(F)(F)F)c(Cl)n1` (configuration not stated), the activity change, negative = inhibition is 2.24% (inactive).

Take `CC(C#N)(c1ccc(Cl)cc1)c1ccc(C(F)(F)F)cn1` (configuration not stated): the activity change, negative = inhibition is -4.71% (inactive).

Regarding `N#Cc1cccc(C(C#N)c2ccc(Cl)cc2F)n1` (configuration not stated), the activity change, negative = inhibition is -15.5% (inactive).

On to `CCCCC(C#N)c1ccc(Cl)cc1Cl` (configuration not stated), for which the activity change, negative = inhibition was -5.19% (inactive).

In the case of `CCCC(C#N)c1ccc(Cl)cc1` (configuration not stated), the activity change, negative = inhibition was -8.71% (inactive).

Consider `CCCCC(C#N)c1ccccc1OC(F)(F)F` (configuration not stated), for which the activity change, negative = inhibition is -2.91% (inactive).
